Measured values taken from ChEMBL document CHEMBL3997810, “A Novel Potent Anticancer Compound Optimized from a Natural Oridonin Scaffold Induces Apoptosis and Cell Cycle Arrest through the Mitochondrial Pathway” (J Med Chem, 2017).
Activity calls are given as the source filed them. The rule behind the calls is not given here.

Tests used:
[1] = Antiproliferative activity against human KB/CP4 cells after 48 hrs by MTT assay; format: functional, cell-based; conditions: KB/CP4, 48 h
Method in brief: (§1)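 Colorimetric MTT assay. KB-3-1, NCI-H460 and Bel-7404 cells were seeded at 4000 cells/well; resistant KB/CP4, NCI-H460/MX20 and Bel-7404/CP20 were seeded at 7000 cells/well. Cells were pre-incubated 24 h at 37 °C, 5% CO2, then exposed to a compound concentration series for 48 h with DMSO ≤0.25%. Absorbance read at 570 nm. Quadruplicate wells, three repeats; means ± SD.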

[2] = Antiproliferative activity against human NCI-H460/MX20 cells after 48 hrs by MTT assay; format: functional, cell-based; conditions: NCI-H460/MX20, 48 h; method in brief: as §1
[3] = system: Bel-7402; assay: Antiproliferative activity against human Bel7402 cells after 72 hrs by MTT assay; format: functional, cell-based; conditions: Bel-7402, 72 h
Method in brief: (§2)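 MGC-803 and MCF-7 cells grown in DMEM (MCF-7 with 1× NEAA); Bel-7402 and K562 grown in RPMI 1640; all media with 10% FBS. Cells seeded at 3500/well, pre-incubated 24 h, then exposed to compounds in fresh medium (DMSO ≤0.25%) for 72 h at 37 °C. MTT read-out at 570 nm. Quadruplicate wells, repeated three times; means ± SD (n = 3).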

[4] = system: KB 3-1; assay: Antiproliferative activity against human KB-3-1 cells after 48 hrs by MTT assay; format: functional, cell-based; conditions: KB 3-1, 48 h; method in brief: as §1
[5] = system: BEL-7404 tumor cell line; assay: Antiproliferative activity against human Bel7404 cells after 48 hrs by MTT assay; format: functional, cell-based; conditions: BEL-7404, 48 h; method in brief: as §1
[6] = Antiproliferative activity against human BEL7404/CP20 cells after 48 hrs by MTT assay; format: functional, cell-based; conditions: BEL7404/CP20, 48 h; method in brief: as §1
[7] = system: MCF7; assay: Cytotoxicity against human MCF7 cells at 10 to 50 uM after 24 hrs by LDH assay; format: functional, cell-based
Method in brief: (§3)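 Membrane integrity assay on MCF-7 and Bel-7402 cells seeded at ~5 × 10^3 per well for 24 h, then given compounds at 10, 20 or 50 μM. Culture medium collected and assayed with CytoTox-ONE LDH reagent for 10 min, followed by stop solution. Fluorescence read at Ex 560/Em 590 nm. Expressed as percentage of unstimulated cells.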

[8] = system: NCI-H460; assay: Antiproliferative activity against human NCI-H460 cells after 48 hrs by MTT assay; format: functional, cell-based; conditions: NCI-H460, 48 h; method in brief: as §1
[9] = system: K562; assay: Antiproliferative activity against human K562 cells after 72 hrs by MTT assay; format: functional, cell-based; conditions: K562, 72 h; method in brief: as §2
[10] = system: Bel-7402; assay: Cytotoxicity against human Bel7402 cells at 10 to 50 uM after 24 hrs by LDH assay; format: functional, cell-based; method in brief: as §3
[11] = Selectivity ratio of IC50 for human KB/CP4 cells to IC50 for human KB-3-1 cells
[12] = system: MCF7; assay: Antiproliferative activity against human MCF7 cells after 72 hrs by MTT assay; format: functional, cell-based; conditions: MCF7, 72 h; method in brief: as §2
[13] = system: MGC-803; assay: Antiproliferative activity against human MGC803 cells after 72 hrs by MTT assay; format: functional, cell-based; conditions: MGC-803, 72 h; method in brief: as §2
[14] = system: Bel-7402; assay: Antiproliferative activity against human Bel7402 cells at 1 uM after 72 hrs by MTT assay; format: functional, cell-based

Structure (SMILES)	IC50 [1] [µM]	IC50 [2] [µM]	IC50 [3] [µM]	IC50 [4] [µM]	IC50 [5] [µM]	IC50 [6] [µM]	Activity [7]	IC50 [8] [µM]	IC50 [9] [µM]	Activity [10]	Ratio IC50 [11]	IC50 [12] [µM]	IC50 [13] [µM]	Activity [14]
C=C1C(=O)[C@]23[C@H](O)[C@H]1CC[C@H]2[C@@]12CO[C@@]3(O)[C@@H](O)[C@@H]1C(C)(C)C[C@H](Cl)[C@H]2O	5.92	49	1.69	6.54	6.96	5.98	inactive	8.8	2.3	inactive	<1	3.43	3.18	
C=C1C(=O)[C@@]23[C@@H]4OC(C)(C)O[C@@]25OC[C@]2([C@@H](OS(C)(=O)=O)CCC(C)(C)[C@H]2[C@@H]5O)[C@@H]3CC[C@@H]14														Active
C=C1C(=O)[C@]23[C@H](OC(=O)c4ccc([N+](=O)[O-])cc4)[C@H]1CC[C@H]2[C@]12C=CCC(C)(C)[C@H]1[C@H](O)[C@]3(O)OC2			5.14						1.7			4.47	6.39	
C=C1C(=O)[C@]23[C@H](OC(=O)CCCC)[C@H]1CC[C@H]2[C@]12C=CCC(C)(C)[C@H]1[C@H](O)[C@]3(O)OC2			6						1.74			2.49	6.19	
C=C1C(=O)[C@]23[C@H](OC(C)=O)[C@H]1CC[C@H]2[C@]12C=CC(=O)C(C)(C)[C@H]1[C@H](O)[C@]3(O)OC2			3.61						4.64			9.41	5.19	
C=C1C(=O)[C@]23[C@H](OC(=O)c4ccccc4C(F)(F)F)[C@H]1CC[C@H]2[C@]12C=CC(=O)C(C)(C)[C@H]1[C@H](O)[C@]3(O)OC2			2.93						2.61			3.84	3.61	
C=C1C(=O)[C@]23[C@H](OC(=O)c4cc(C)ccc4C)[C@H]1CC[C@H]2[C@]12C=CCC(C)(C)[C@H]1[C@H](O)[C@]3(O)OC2			7.11						4.19			6.14	6.94	
C=C1C(=O)[C@]23[C@H](O)[C@H]1CC[C@H]2[C@@]12CO[C@@]3(O)[C@@H](O)[C@@H]1C(C)(C)C[C@H]1O[C@H]12	7.74	11.2	5.77	21	13.7	21.6	inactive	8.81	1.59	inactive	<1	5.37	5.74	
C=C1C(=O)[C@]23[C@H](OC(=O)c4ccccc4C(F)(F)F)[C@H]1CC[C@H]2[C@]12C=CCC(C)(C)[C@H]1[C@H](O)[C@]3(O)OC2			3.18						2.96			2.66	2.46	
C=C1C(=O)[C@]23[C@H](OC(=O)/C=C/c4cccc([N+](=O)[O-])c4)[C@H]1CC[C@H]2[C@]12C=CCC(C)(C)[C@H]1[C@H](O)[C@]3(O)OC2			1.77						0.58			1.37	2.47	
C=C1C(=O)[C@]23[C@H](OC(=O)c4c(OC)cccc4OC)[C@H]1CC[C@H]2[C@]12C=CCC(C)(C)[C@H]1[C@H](O)[C@]3(O)OC2			45.3						6.85			12.5	21.2	
C=C1C(=O)[C@]23[C@H](O)[C@H]1CC[C@H]2[C@]12C=C[C@H](O)C(C)(C)[C@H]1[C@H](O)[C@]3(O)OC2			25.5						41.1			303	61.1	
O=c1[nH]cc(F)c(=O)[nH]1 [FLUOROURACIL]			2.25						3.54			1.75	3.12	
C=C1C(=O)[C@@]23[C@@H]4OC(C)(C)O[C@@]25OC[C@]2([C@@H]6O[C@@H]6CC(C)(C)[C@H]2[C@@H]5O)[C@@H]3CC[C@@H]14			1.32						1.66			1.58	1.42	Active
C=C1C(=O)[C@]23[C@H](OC(=O)C4CCCCC4)[C@H]1CC[C@H]2[C@]12C=CCC(C)(C)[C@H]1[C@H](O)[C@]3(O)OC2			4.06						3.22			5.83	3.6	
C=C1C(=O)[C@@]23[C@@H]4OC(C)(C)O[C@@]25OC[C@]2(C=CCC(C)(C)[C@H]2[C@@H]5O)[C@@H]3CC[C@@H]14			3.66						7.98			1.49	3.61	Active
C=C1C(=O)[C@]23[C@H](OC(=O)CCCCCCC)[C@H]1CC[C@H]2[C@]12C=CCC(C)(C)[C@H]1[C@H](O)[C@]3(O)OC2			4.34				inactive		3	inactive		2.44	2.71	
C=C1C(=O)[C@]23[C@H](OC(=O)/C=C/c4cc(OC)c(OC)c(OC)c4)[C@H]1CC[C@H]2[C@]12C=CCC(C)(C)[C@H]1[C@H](O)[C@]3(O)OC2			2.44						0.55			2.36	3.91	
C=C1C(=O)[C@]23[C@H](OC(C)=O)[C@H]1CC[C@H]2[C@]12C=C[C@H](OC(C)=O)C(C)(C)[C@H]1[C@H](O)[C@]3(O)OC2			2.07						1.88			4.13	3.09	Active
C=C1C(=O)[C@]23[C@H](OC(=O)/C=C/c4ccc(F)cc4)[C@H]1CC[C@H]2[C@]12C=CCC(C)(C)[C@H]1[C@H](O)[C@]3(O)OC2			2.58						1.34			2.51	5.11	
C=C1C(=O)[C@]23[C@H](OC(=O)c4ccnc(Cl)c4)[C@H]1CC[C@H]2[C@]12C=CC(=O)C(C)(C)[C@H]1[C@H](O)[C@]3(O)OC2			3.3						2.94			5.15	3.76	
C=C1C(=O)[C@]23[C@H](OC(C)=O)[C@H]1CC[C@H]2[C@]12C=CCC(C)(C)[C@H]1[C@H](O)[C@]3(O)OC2			1.67						1.67			2.57	1.82	
C=C1C(=O)[C@]23[C@H](OC(=O)c4cccc(C)c4C)[C@H]1CC[C@H]2[C@]12C=CCC(C)(C)[C@H]1[C@H](O)[C@]3(O)OC2			2.33						1.68			3.58	3.78	
C=C1C(=O)[C@]23[C@H](OC(=O)/C=C/c4ccc(OC)cc4)[C@H]1CC[C@H]2[C@]12C=CCC(C)(C)[C@H]1[C@H](O)[C@]3(O)OC2			2.42						0.88			0.95	2.91	
C=C1C(=O)[C@]23[C@H](OC(=O)c4cc(F)c(F)c(F)c4F)[C@H]1CC[C@H]2[C@]12C=CCC(C)(C)[C@H]1[C@H](O)[C@]3(O)OC2			1.58						1.83			2.11	1	
C=C1C(=O)[C@]23[C@H](OC(=O)/C=C/c4ccccc4OC)[C@H]1CC[C@H]2[C@]12C=CCC(C)(C)[C@H]1[C@H](O)[C@]3(O)OC2	4.61	5.53	2.22	8.31	6.06	6.87		5.31	0.43		<1	0.82	2.46	
C=C1C(=O)[C@]23[C@H](OC(=O)c4ccc(Br)cc4)[C@H]1CC[C@H]2[C@]12C=CCC(C)(C)[C@H]1[C@H](O)[C@]3(O)OC2	3.24	4.73	1.06	5.82	5.35	6.05		5.31	0.33		<1	0.14	2.01	
C=C1C(=O)[C@]23[C@H](OC(=O)c4cccc(Cl)c4)[C@H]1CC[C@H]2[C@]12C=CCC(C)(C)[C@H]1[C@H](O)[C@]3(O)OC2			4.16						2.23			2.8	3.65	
